{
  "source": "ChEMBL document CHEMBL1134785",
  "about": "“Synthesis and biological evaluation of prostaglandin-F alkylphosphinic acid derivatives as bone anabolic agents for the treatment of osteoporosis” (J Med Chem, 2001)",
  "key": {"Rattus norvegicus [1]": {"system": "Rattus norvegicus", "experiment": "Endosteal mineralizing surface Histomorphometrically after a dose of 3000 ug/kg in tibial diaphysis", "type": "functional", "summary_of_the_method": "(§1)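 Six-month-old rats, bilaterally ovariectomized, 6-8 per group, on natural chow. After 60 days they received once-daily subcutaneous dosing for 60 days at 0.01–3.0 mg/kg. Vehicle was acetate-buffered saline with methylcellulose and polyoxyethylenesorbitan monooleate. Labels were xylenol orange 90 mg/kg before treatment and calcein 10 mg/kg 14 and 4 days before sacrifice. Tibial histomorphometry was read under fluorescent light, with ANOVA/LSD versus vehicle.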"}, "Rattus norvegicus [2]": {"system": "Rattus norvegicus", "experiment": "Trabecular thickness […] measured Histomorphometrically after a dose of 3000 ug/kg in proximal tibial metaphysis", "type": "functional, Trabecula", "summary_of_the_method": "(§2)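 Six-month-old rats were ovariectomized, and 60 days later daily subcutaneous dosing began for 60 days, with vehicle of acetate-buffered saline, methylcellulose and polysorbate. Xylenol orange (90 mg/kg) labelled bone pre-treatment and calcein (10 mg/kg) 14 and 4 days pre-sacrifice. Histomorphometry covered the proximal tibial metaphysis 1-4 mm distal to the growth plate-metaphyseal junction. Groups were 6-8 rats, compared by ANOVA/LSD vs vehicle.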"}, "Rattus norvegicus [3]": {"system": "Rattus norvegicus", "experiment": "connectivity density using micro Computed Tomography(CT) after a dose of 100 ug/kg in Vertebral Bone", "type": "functional", "summary_of_the_method": "(§3)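 Rats were ovariectomized at 6 months of age and, after 60 days, dosed subcutaneously once daily for 60 days, with vehicle of acetate-buffered saline, methylcellulose and polysorbate. At necropsy the fifth lumbar vertebra was scanned by micro-CT to obtain cancellous architecture. Groups were 6-8 rats; results were compared to vehicle by ANOVA with least significant difference test.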"}, "Rattus norvegicus [4]": {"system": "Rattus norvegicus", "experiment": "Derived trabecular no […]measured using micro Computed Tomography(CT) after a dose of 3000 ug/kg in Vertebral Bone", "type": "functional, Trabecula", "summary_of_the_method": "(§4)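 Micro-CT of the fifth lumbar vertebra, measuring cancellous bone volume and architecture. Rats were 6 months old, OVX 60 days before treatment, then dosed daily for 60 days. Test-agent doses were 10–3000 µg/kg, given as a once-daily subcutaneous injection; 6 mg/kg/day was given to the positive-control group. Groups were compared with vehicle by ANOVA plus LSD test.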"}, "Rattus norvegicus [5]": {"system": "Rattus norvegicus", "experiment": "Marrow area (mm) measured Histomorphometrically after a dose of 3000 ug/kg in tibial diaphysis", "type": "functional", "summary_of_the_method": "as §1"}, "Rattus norvegicus [6]": {"system": "Rattus norvegicus", "experiment": "Tissue area (mm) measured Histomorphometrically after a dose of 300 ug/kg in tibial diaphysis", "type": "functional", "summary_of_the_method": "(§5)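 Rats on natural chow (1.46% Ca) were bilaterally ovariectomized at 6 months and left untreated for 60 days. They then received once-daily subcutaneous doses for 60 days, with vehicle of acetate-buffered saline, methylcellulose and polysorbate. Xylenol orange (90 mg/kg) was given before treatment and calcein (10 mg/kg) 14 and 4 days before sacrifice. Tibiae were analysed by fluorescent histomorphometry, 6-8 rats/group, ANOVA/LSD vs vehicle.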"}, "[7]": {"target": "T1, Prostaglandin D2 receptor (Homo sapiens, UniProt Q13258)", "T1 sequence (Q13258 whole entry)": "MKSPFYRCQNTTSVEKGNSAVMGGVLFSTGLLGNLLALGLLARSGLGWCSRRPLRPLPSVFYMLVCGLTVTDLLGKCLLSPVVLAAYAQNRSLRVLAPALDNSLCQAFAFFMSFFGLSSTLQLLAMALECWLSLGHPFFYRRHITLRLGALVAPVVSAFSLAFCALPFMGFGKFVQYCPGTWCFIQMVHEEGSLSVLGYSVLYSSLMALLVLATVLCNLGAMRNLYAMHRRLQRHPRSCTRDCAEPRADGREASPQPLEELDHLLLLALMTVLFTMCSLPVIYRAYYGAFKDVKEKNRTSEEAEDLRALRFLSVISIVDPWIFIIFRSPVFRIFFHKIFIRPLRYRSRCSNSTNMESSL", "experiment": "In vitro binding at DP human prostaglandin receptor using [3H]- PGD-2 as radioligand", "summary_of_the_method": "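hDP stably expressed in HEK-293 cells, collected 4-5 days after seeding. Membranes made by lysis and 100000g spin, then taken up at 1 mg protein/mL in TME buffer at pH 7.4. Competition binding used 5 nM [3H]PGD2, read by filtration and scintillation counting.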"}, "Rattus norvegicus [8]": {"system": "Rattus norvegicus", "experiment": "connectivity density (mm-3) using micro Computed Tomography(CT) after a does of 300 ug/kg in Vertebral Bone", "type": "functional", "summary_of_the_method": "as §3"}, "Rattus norvegicus [9]": {"system": "Rattus norvegicus", "experiment": "Bone formation rate/tissue volume (%/year) bone measured histomorphometrically after a dose of 100 ug/kg in proximal tibial metaphysis", "type": "functional", "conditions": "at 100 µg/kg"}, "Rattus norvegicus [10]": {"system": "Rattus norvegicus", "experiment": "Trabecular no (mm)measured Histomorphometrically after a dose of 30 ug/kg in proximal tibial metaphysis", "type": "functional, Trabecula", "summary_of_the_method": "as §2"}, "Rattus norvegicus [11]": {"system": "Rattus norvegicus", "experiment": "Derived trabecular no […]measured using micro Computed Tomography(CT) after a dose of 100 ug/kg in Vertebral Bone", "type": "functional, Trabecula", "summary_of_the_method": "as §4"}, "Rattus norvegicus [12]": {"system": "Rattus norvegicus", "experiment": "Marrow area (mm) measured Histomorphometrically after a dose of 100 ug/kg in tibial diaphysis", "type": "functional", "summary_of_the_method": "as §1"}, "Rattus norvegicus [13]": {"system": "Rattus norvegicus", "experiment": "Endosteal eroded surface(%) measured Histomorphometrically after a dose of 300 ug/kg in tibial diaphysis", "type": "functional", "summary_of_the_method": "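Tibial histomorphometry in 6-month-old rats, OVX 60 days before treatment, then daily injection for 60 days. Vehicle was acetate-buffered saline with methylcellulose and polyoxyethylenesorbitan monooleate. Rats received xylenol orange 90 mg/kg before treatment and calcein 10 mg/kg at 14 and 4 days pre-sacrifice. Rats were killed by cardiac puncture under ketamine/xylazine. Groups were compared with vehicle by ANOVA plus LSD test.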"}, "Rattus norvegicus [14]": {"system": "Rattus norvegicus", "experiment": "Bone formation rate/tissue volume (%/year) bone measured histomorphometrically after a dose of 3000 ug/kg in proximal tibial metaphysis", "type": "functional", "conditions": "at 3000 µg/kg"}, "Rattus norvegicus [15]": {"system": "Rattus norvegicus", "experiment": "Bone Volume /Tissue Volume (%)measured Histomorphometrically after a dose of 10 ug/kg in proximal tibial metaphysis", "type": "functional", "conditions": "at 10 µg/kg"}, "Rattus norvegicus [16]": {"system": "Rattus norvegicus", "experiment": "Periosteal mineralizing surface (%) measured Histomorphometrically after a dose of 100 ug/kg in tibial diaphysis", "type": "functional", "summary_of_the_method": "as §5"}, "Rattus norvegicus [17]": {"system": "Rattus norvegicus", "experiment": "Tissue area (mm) measured Histomorphometrically after a dose of 30 ug/kg in tibial diaphysis", "type": "functional", "summary_of_the_method": "as §5"}, "Rattus norvegicus [18]": {"system": "Rattus norvegicus", "experiment": "Mineral apposition rate ([…])bone measured Histomorphometrically after a dose of 100 ug/kg in proximal tibial metaphysis", "type": "functional", "summary_of_the_method": "(§6)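 Ovariectomized six-month-old rats, 6-8 per group, were dosed subcutaneously once daily at 0.01–3.0 mg/kg for 60 days, starting 60 days after surgery. Vehicle was acetate-buffered saline, methylcellulose and polyoxyethylenesorbitan monooleate. Labels were xylenol orange 90 mg/kg pretreatment and calcein 10 mg/kg at 14 and 4 days before necropsy. Histomorphometry covered the proximal tibial metaphysis, 1–4 mm distal to the growth plate–metaphyseal junction. ANOVA/LSD versus vehicle.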"}, "Rattus norvegicus [19]": {"system": "Rattus norvegicus", "experiment": "Bone formation rate/bone volume (%/year) bone measured histomorphometrically after a dose of 3000 ug/kg in proximal tibial metaphysis", "type": "functional", "conditions": "at 3000 µg/kg"}, "Rattus norvegicus [20]": {"system": "Rattus norvegicus", "experiment": "Mineralizing surface/bone surface(%) measured Histomorphometrically after a dose of 1000 ug/kg in proximal tibial metaphysis", "type": "functional", "summary_of_the_method": "as §6"}, "Rattus norvegicus [21]": {"system": "Rattus norvegicus", "experiment": "Bone Volume /Tissue Volume (%)measured Histomorphometrically after a dose of 300 ug/kg in proximal tibial metaphysis", "type": "functional", "conditions": "at 300 µg/kg"}, "Rattus norvegicus [22]": {"system": "Rattus norvegicus", "experiment": "Trabecular no (mm)measured Histomorphometrically after a dose of 100 ug/kg in proximal tibial metaphysis", "type": "functional, Trabecula", "summary_of_the_method": "as §2"}, "Rattus norvegicus [23]": {"system": "Rattus norvegicus", "experiment": "Derived trabecular thickness (um) measured using micro Computed Tomography(CT) after a dose of 300 ug/kg in Vertebral Bone", "type": "functional, Trabecula", "summary_of_the_method": "as §4"}},
  "data": [
    {"smiles": "CP(=O)(O)CCC/C=C\\C[C@@H]1[C@@H](/C=C/[C@@H](O)COc2ccccc2)[C@H](O)C[C@@H]1O", "values": [
      {"measurement": "Endosteal mineralizing surface", "setting": "Rattus norvegicus [1]", "value": 29.4, "unit": "%"},
      {"measurement": "Trabecular thickness", "setting": "Rattus norvegicus [2]", "value": 55.8, "unit": "µm"},
      {"measurement": "Connectivity density", "setting": "Rattus norvegicus [3]", "value": 68.1, "unit": "mm**-3"},
      {"measurement": "Derived trabecular number", "setting": "Rattus norvegicus [4]", "value": 4.71, "unit": "mm-1"},
      {"measurement": "Marrow area", "setting": "Rattus norvegicus [5]", "value": 0.74, "unit": "mm"},
      {"measurement": "Tissue area", "setting": "Rattus norvegicus [6]", "value": 5.01, "unit": "mm"},
      {"measurement": "IC50", "setting": "[7]", "value": "> 10", "unit": "µM"},
      {"measurement": "Connectivity density", "setting": "Rattus norvegicus [8]", "value": 66.71, "unit": "mm**-3"},
      {"measurement": "Activity", "setting": "Rattus norvegicus [9]", "value": 18.23, "unit": "%"},
      {"measurement": "Trabecular no.", "setting": "Rattus norvegicus [10]", "value": "0.87 1/mm"},
      {"measurement": "Derived trabecular number", "setting": "Rattus norvegicus [11]", "value": 4.83, "unit": "mm-1"},
      {"measurement": "Marrow area", "setting": "Rattus norvegicus [12]", "value": 0.82, "unit": "mm²"},
      {"measurement": "Endosteal eroded surface", "setting": "Rattus norvegicus [13]", "value": 1.32, "unit": "%"},
      {"measurement": "Activity", "setting": "Rattus norvegicus [14]", "value": 20.13, "unit": "%"},
      {"measurement": "Activity", "setting": "Rattus norvegicus [15]", "value": 2.23, "unit": "%"},
      {"measurement": "Periosteal mineralizing surface", "setting": "Rattus norvegicus [16]", "value": 15.21, "unit": "%"},
      {"measurement": "Tissue area", "setting": "Rattus norvegicus [17]", "value": 5.19, "unit": "mm"},
      {"measurement": "Mineral apposition rate", "setting": "Rattus norvegicus [18]", "value": 0.87, "unit": "µm/day"},
      {"measurement": "Activity", "setting": "Rattus norvegicus [19]", "value": 247.55, "unit": "%"},
      {"measurement": "Activity", "setting": "Rattus norvegicus [20]", "value": 22.04, "unit": "%"},
      {"measurement": "Activity", "setting": "Rattus norvegicus [21]", "value": 5.72, "unit": "%"},
      {"measurement": "Trabecular no.", "setting": "Rattus norvegicus [22]", "value": "1.28 1/mm"},
      {"measurement": "Derived trabecular thickness", "setting": "Rattus norvegicus [23]", "value": 79.5, "unit": "µm"}
    ]}
  ]
}
